Consider three molecules from ChEMBL document CHEMBL3526016, “Interaction of lapatinib with cytochrome P450 3A5” (Drug Metab Dispos, 2012).

pKi: −log10 of the molar value.

Common to all, as to format: ADME
Data set [1] addresses T1, Cytochrome P450 3A5 (Homo sapiens, UniProt P20815). The experiment in a line: Inhibition of human recombinant CYP3A5 using testosterone as substrate assessed as testosterone 6-beta-hydroxylation at 5 to 50 uM preincubated up to 30 mins with NADPH followed by substrate addition measured after 10 mins by LC/MS/MS analysis. The note with it: recombinant enzyme. In a few lines:
(§1)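 Primary incubation at 37°C (n=3) held 20 pmol/ml rCYP3A5 in 100 mM phosphate (pH 7.4), 0.1% DMSO and 0.9% ACN, with inhibitor; lapatinib was at 2.5–50 µM. NADPH started the reaction; buffer replaced it in negative controls. At 0, 3, 8, 15, 22 and 30 min, aliquots were diluted 10-fold into 200 µM testosterone or 25 µM midazolam with NADPH regenerating system for 10 min at 37°C. 6β-Hydroxytestosterone or 1'-hydroxymidazolam was measured by LC/MS/MS. Ln % residual activity was regressed against time to give kobs.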

The target in data set [2] is T1, Cytochrome P450 3A5. The experiment in a line: Drug level assessed as recombinant human CYP3A5-mediated compound formation treated with O-dealkylated lapatinib at 50 uM after 60 mins by GSH trapping assay in presence of NADPH. The note with it: recombinant enzyme, 1 h. In outline:
(§2)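 Recombinant CYP3A5 at 50 pmol/ml with 5 mM GSH and an NADPH regenerating system in 100 mM potassium phosphate (pH 7.4) was pre-warmed at 37°C. Substrate was added to start the reaction. After 60 min it was quenched with ice-cold ACN and centrifuged, and the supernatant was dried under nitrogen and reconstituted. Adducts were detected by LC/MS/MS MRM scans. Negative controls omitted substrate, NADPH or GSH.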

The target in data set [3] is T1, Cytochrome P450 3A5. The experiment in a line: Drug level assessed as recombinant human CYP3A5-mediated compound formation treated with lapatinib at 50 uM after 60 mins by GSH trapping assay in presence of NADPH. The settings on record: recombinant enzyme, 1 h. In outline: as §2
A further data set has as its target Cytochrome P450 3A4 (Homo sapiens, UniProt P08684). The data set can be described thus: Inhibition of human recombinant CYP3A4 assessed as metabolite-inhibitor complex formation at 50 uM preincubated for 3 to 5 mins with NADPH A followed by NADPH B addition measured every 1 min for 10 mins by UV absorbance spectra analysis. The note with it: recombinant enzyme. In outline: (§3)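 For difference spectra, 50 µM compound with 100 pmol/ml recombinant enzyme and NADPH A in 100 mM potassium phosphate (pH 7.4) was pre-warmed at 37°C for 3–5 min. NADPH B was added to start the reaction. The mixture was scanned from 430 to 495 nm every 1 min for 10 min at 37°C against a reference cuvette, normalized to 0 min. The negative control replaced NADPH B with buffer.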

Data set [4] has as its target T1, Cytochrome P450 3A5. The experiment in a line: Inhibition of human recombinant CYP3A5 using midazolam as substrate assessed as midazolam 1'-hydroxylation at 2.5 to 50 uM preincubated up to 30 mins with NADPH followed by substrate addition measured after 10 mins by LC/MS/MS analysis. The settings on record: recombinant enzyme. In outline: as §1
The target of data set [5] is T1, Cytochrome P450 3A5. The experiment in a line: Inhibition of human recombinant CYP3A5 using testosterone as substrate assessed as testosterone 6-beta-hydroxylation at 50 uM preincubated up to 30 mins without NADPH followed by substrate addition measured after 10 mins by LC/MS/MS analysis. The note with it: recombinant enzyme. In a few lines: as §1
Data set [6] concerns the target T1, Cytochrome P450 3A5. The experiment in a line: Inhibition of human recombinant CYP3A5 using testosterone as substrate assessed as testosterone 6beta-hydroxylation at 50 uM preincubated up to 30 mins with NADPH followed by substrate addition measured after 10 mins by LC/MS/MS analysis. The settings on record: recombinant enzyme. In a few lines: as §1
Data set [7] concerns the target T1, Cytochrome P450 3A5. The data set can be described thus: (§4) Inhibition of human recombinant CYP3A5 using testosterone as substrate assessed as testosterone 6-beta-hydroxylation preincubated up to 30 mins with NADPH followed by substrate addition measured after 10 mins by LC/MS/MS analysis. In outline:
(§5)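 Primary: rCYP3A5 20 pmol/ml, inhibitor 2.5–50 μM, 100 mM phosphate pH 7.4, 37°C, NADPH-initiated; aliquots at 0–30 min diluted 10-fold into secondary mix with 200 μM testosterone plus NADPH regenerating system, 10 min at 37°C. 6β-hydroxytestosterone by LC/MS/MS, triplicate. ln % residual activity vs time gave kobs; KI, kinact from Kitz-Wilson plot.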

In data set [8] the target is T2, CYP3A5 (Homo sapiens, UniProt P20815). The description is as §4. The settings on record: human, recombinant human CYP3A5, probe testosterone. In a few lines: as §5
T2 sequence (P20815 whole entry): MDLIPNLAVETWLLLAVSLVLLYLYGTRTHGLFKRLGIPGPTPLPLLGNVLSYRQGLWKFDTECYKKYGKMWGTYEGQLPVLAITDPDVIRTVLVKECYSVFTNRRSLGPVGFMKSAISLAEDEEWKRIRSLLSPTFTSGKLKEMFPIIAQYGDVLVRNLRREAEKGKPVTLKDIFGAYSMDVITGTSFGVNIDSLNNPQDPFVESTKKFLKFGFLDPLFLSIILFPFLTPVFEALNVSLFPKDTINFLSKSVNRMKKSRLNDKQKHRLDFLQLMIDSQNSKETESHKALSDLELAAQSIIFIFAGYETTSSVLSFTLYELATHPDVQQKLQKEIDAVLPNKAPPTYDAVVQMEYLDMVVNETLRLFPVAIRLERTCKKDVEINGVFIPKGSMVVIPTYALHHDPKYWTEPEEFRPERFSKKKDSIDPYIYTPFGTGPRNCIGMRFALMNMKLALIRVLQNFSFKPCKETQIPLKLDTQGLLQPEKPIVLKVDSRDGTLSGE
The target of data set [9] is T1, Cytochrome P450 3A5. The data set can be described thus: Inhibition of human recombinant CYP3A5 assessed as metabolite-inhibitor complex formation at 50 uM preincubated for 3 to 5 mins with NADPH A followed by NADPH B addition measured every 1 min for 10 mins by UV absorbance spectra analysis. The settings on record: recombinant enzyme. In a few lines:
as §3

In data set [10] the target is T2, CYP3A5. The experiment in a line: Inhibition of human recombinant CYP3A5 assessed as reduction of enzyme-CO complex formation at 50 uM preincubated for 3 to 5 mins with NADPH B followed by NADPH A addition measured after 30 mins by CO difference spectroscopy relative to control. In outline: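 rCYP3A5 640 pmol/ml with 50 μM inhibitor in 100 mM potassium phosphate pH 7.4, prewarmed 3–5 min at 37°C, NADPH-initiated, incubated 30 min at 37°C (n=3). Quenched in buffer with EDTA, glycerol, NP-40, safranin O; split sample/reference, CO bubbled (~100 bubbles). P450 content = (ΔA450−ΔA490)/0.091; controls without NADPH.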

For data set [11], the target named is T2, CYP3A5. The experiment in a line: Ratio of Kinact to Ki for recombinant human CYP3A5 using testosterone as substrate. The note with it: recombinant human CYP3A5, probe testosterone. In outline: as §5
For data set [12], the target named is T1, Cytochrome P450 3A5. The data set can be described thus: Irreversible inhibition of human recombinant CYP3A5 using testosterone as substrate assessed as residual enzyme activity at 50 uM preincubated up to 30 mins with NADPH followed by substrate addition measured after dialysis. In outline: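 200 pmol/ml rCYP3A5 with 50 µM lapatinib and NADPH in 100 mM phosphate (pH 7.4) was incubated for 30 min at 37°C (n=3). Mixtures were dialysed (12000–14000 Da cut-off) against buffer at 4°C with one buffer change at 2 h, then for 4 h more. Aliquots before and after dialysis were assayed with 200 µM testosterone for 10 min at 37°C. 6β-Hydroxytestosterone was measured by LC/MS/MS.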

The target in data set [13] is T1, Cytochrome P450 3A5. The data set can be described thus: Drug metabolism assessed as recombinant human CYP3A5-mediated quinoneimine metabolite formation by measuring retention time at 50 uM after 60 mins by GSH trapping assay in presence of NADPH. The note with it: recombinant enzyme, 1 h. In outline:
as §2

Data set [14] concerns the target T1, Cytochrome P450 3A5. The experiment in a line: Inhibition of human recombinant CYP3A5 at 50 uM preincubated up to 30 mins with NADPH in presence of GSH. The settings on record: recombinant enzyme. In a few lines: (§6)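 Primary incubation at 37°C contained 20 pmol/ml rCYP3A5 in 100 mM phosphate (pH 7.4) with 50 µM lapatinib and NADPH, with or without 2 mM GSH. At 0–30 min, aliquots were diluted 10-fold into secondary incubations with 200 µM testosterone and NADPH regenerating system for 10 min at 37°C. 6β-Hydroxytestosterone was measured by LC/MS/MS. Triplicates were run.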

In data set [15] the target is T1, Cytochrome P450 3A5. The data set can be described thus: Inhibition of human recombinant CYP3A5 using testosterone as substrate assessed as testosterone 6-beta-hydroxylation at 2.5 to 50 uM preincubated up to 30 mins with NADPH followed by substrate addition by LC/MS/MS analysis. The settings on record: recombinant enzyme, TDE = time-dependent effect. In a few lines:
as §5

Data set [16] concerns the target T1, Cytochrome P450 3A5. The experiment in a line: Inhibition of human recombinant CYP3A5 at 50 uM preincubated up to 30 mins with NADPH in absence of GSH. The note with it: recombinant enzyme. In a few lines: as §6
In a further data set the target is CYP3A4 (Homo sapiens, UniProt P08684). The data set can be described thus: Ratio of Kinact to Ki for recombinant human CYP3A4 using testosterone as substrate. The note with it: recombinant human CYP3A4, probe testosterone.
Sequence of CYP3A4 (P08684 whole entry): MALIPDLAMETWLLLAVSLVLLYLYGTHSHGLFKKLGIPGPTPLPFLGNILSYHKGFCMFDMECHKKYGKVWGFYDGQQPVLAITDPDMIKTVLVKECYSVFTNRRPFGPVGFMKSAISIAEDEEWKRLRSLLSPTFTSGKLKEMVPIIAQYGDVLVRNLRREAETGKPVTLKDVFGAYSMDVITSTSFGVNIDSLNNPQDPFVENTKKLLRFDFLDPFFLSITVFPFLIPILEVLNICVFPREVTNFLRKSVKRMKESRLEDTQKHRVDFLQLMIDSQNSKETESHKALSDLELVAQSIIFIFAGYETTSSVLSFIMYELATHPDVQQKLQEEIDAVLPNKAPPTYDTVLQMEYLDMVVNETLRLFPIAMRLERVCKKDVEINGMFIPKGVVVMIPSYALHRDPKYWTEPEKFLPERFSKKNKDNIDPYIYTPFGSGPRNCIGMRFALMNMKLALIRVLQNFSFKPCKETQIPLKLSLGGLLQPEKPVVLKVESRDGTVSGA

T1 sequence (P20815 whole entry): as the sequence (P20815 whole entry) above
Sequence of Cytochrome P450 3A4 (P08684 whole entry): as the sequence (P08684 whole entry) above

For `CS(=O)(=O)CCNCc1ccc(-c2ccc3ncnc(Nc4ccc(O)c(Cl)c4)c3c2)o1`, the “inhibition (INH)” value on Cytochrome P450 3A5 [1] is listed as “Not Active”.

Regarding `CS(=O)(=O)CCNCc1ccc(-c2ccc3ncnc(/N=C4\C=CC(=O)C(Cl)=C4)c3c2)o1`, the Drug metabolism entry at Cytochrome P450 3A5 [2] and at Cytochrome P450 3A5 [3] was “metabolite_detected” throughout.

Take `CS(=O)(=O)CCNCc1ccc(-c2ccc3ncnc(Nc4ccc(OCc5cccc(F)c5)c(Cl)c4)c3c2)o1` [LAPATINIB]: the “inhibition (INH)” value was “Active” at Cytochrome P450 3A4; “Not Active” on Cytochrome P450 3A5 [4]; “Not Active” on Cytochrome P450 3A5 [5]; “Active” at Cytochrome P450 3A5 [6]; “Dose-dependent effect” on Cytochrome P450 3A5 [7] (human, recombinant enzyme, 10 min); “Not Active” at Cytochrome P450 3A5 [9]. Also, the “inhibition (INH)” value is listed as “Active” on Cytochrome P450 3A5 [12], “Not Active” on Cytochrome P450 3A5 [14], “tde” on Cytochrome P450 3A5 [15] and “Active” at Cytochrome P450 3A5 [16]. Moreover, the negative-log Ki (pKi) at Cytochrome P450 3A5 [7] was 4.42. In addition, at CYP3A5 [8], the kinact at 10 min was 0.000377 s⁻¹. For the same molecule, the inhibition at 0.5 h, 50 µM at CYP3A5 [10] stood at 22%. The values for the kinact/KI at CYP3A5 [11] and on CYP3A4 were 10 M⁻¹ s⁻¹ and 197 M⁻¹ s⁻¹, respectively. Besides, on Cytochrome P450 3A5 [13], the Retention_time stood at 1.71 min.

In general, pKi refers to the Ki on a negative log10 scale, so that one unit is a factor of ten. Broadly, the kinact is the rate constant of inactivation at saturating inhibitor. The inhibition is the share of the control response that was lost under treatment. Broadly, the kinact/KI is the maximal inactivation rate divided by the concentration that gives half of it.
